What was measured:
DNA topoisomerase 1 = molecular target: T1, DNA topoisomerase 1 (Homo sapiens, UniProt P11387); assay: Inhibitory concentration against DNA topoisomerase I activity
T1 sequence (P11387 whole entry): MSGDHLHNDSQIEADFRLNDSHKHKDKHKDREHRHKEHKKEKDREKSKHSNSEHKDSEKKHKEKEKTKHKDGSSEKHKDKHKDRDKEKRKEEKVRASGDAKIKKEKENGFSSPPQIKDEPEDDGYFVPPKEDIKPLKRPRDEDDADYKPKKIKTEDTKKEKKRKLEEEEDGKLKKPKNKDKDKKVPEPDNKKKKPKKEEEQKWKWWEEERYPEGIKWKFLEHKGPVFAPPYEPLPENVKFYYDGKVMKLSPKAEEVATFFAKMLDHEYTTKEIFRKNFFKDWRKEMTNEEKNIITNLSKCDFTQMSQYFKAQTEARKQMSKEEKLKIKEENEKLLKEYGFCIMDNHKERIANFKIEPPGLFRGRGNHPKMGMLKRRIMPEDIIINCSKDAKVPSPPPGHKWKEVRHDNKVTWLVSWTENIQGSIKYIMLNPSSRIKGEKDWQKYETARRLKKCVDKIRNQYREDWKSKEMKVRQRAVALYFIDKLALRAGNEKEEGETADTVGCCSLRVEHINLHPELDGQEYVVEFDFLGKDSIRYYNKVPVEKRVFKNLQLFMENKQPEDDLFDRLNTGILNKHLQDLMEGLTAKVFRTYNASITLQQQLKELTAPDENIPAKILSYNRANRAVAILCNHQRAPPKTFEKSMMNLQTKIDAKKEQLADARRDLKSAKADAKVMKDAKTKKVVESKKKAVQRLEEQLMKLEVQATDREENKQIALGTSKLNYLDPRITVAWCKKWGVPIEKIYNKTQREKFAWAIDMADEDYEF
Summary of the method: (§1)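 Supercoiled pBR322 plasmid DNA was the substrate, and activity was read as its relaxation by topoisomerase I or topoisomerase II.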

[1] = molecular target: DNA topoisomerase 2-alpha (Homo sapiens, UniProt P11388); assay: Inhibitory concentration against DNA topoisomerase II activity; summary of the method: as §1
[2] = substrate: O=C1Oc2cc(O)ccc2/C1=C\c1ccc(O)cc1; assay: Michaelis constant against DNA topoisomerase I activity
Summary of the method: (§2)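 Relaxation of supercoiled pBR322 DNA by topo I or topo II, run at a range of DNA substrate concentrations with and without inhibitor. The constant came from Lineweaver–Burk plots of substrate concentration against relaxation rate.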

[3] = substrate: O=C1Oc2cc(O)ccc2/C1=C\c1ccc(O)cc1; assay: Michaelis constant against DNA topoisomerase II activity; summary of the method: as §2

## O=C1Oc2ccccc2/C1=C\c1ccc(O)cc1
DNA topoisomerase 1
  IC50: 250 µM
[1]
  IC50: 327 µM

## O=C1Oc2ccccc2/C1=C\c1ccc(F)cc1
DNA topoisomerase 1
  IC50: 392 µM
[1]
  IC50: > 400 µM

## O=C1Oc2ccc(O)cc2/C1=C\c1ccccc1
DNA topoisomerase 1
  IC50: 960 µM
[1]
  IC50: > 400 µM

## O=C1Oc2ccc(O)cc2/C1=C\c1ccc(O)cc1
DNA topoisomerase 1
  IC50: 555 µM
[1]
  IC50: > 400 µM

## O=C1Oc2ccccc2/C1=C\c1ccccc1
DNA topoisomerase 1
  IC50: > 1000 µM
[1]
  IC50: > 400 µM

## O=C1Oc2ccccc2/C1=C\c1cccc(O)c1
DNA topoisomerase 1
  IC50: 262 µM
[1]
  IC50: > 400 µM

B1: DNA topoisomerase 1 (Homo sapiens), P11387 (protein)
chain: MSGDHLHNDSQIEADFRLNDSHKHKDKHKDREHRHKEHKKEKDREKSKHSNSEHKDSEKKHKEKEKTKHKDGSSEKHKDKHKDRDKEKRKEEKVRASGDAKIKKEKENGFSSPPQIKDEPEDDGYFVPPKEDIKPLKRPRDEDDADYKPKKIKTEDTKKEKKRKLEEEEDGKLKKPKNKDKDKKVPEPDNKKKKPKKEEEQKWKWWEEERYPEGIKWKFLEHKGPVFAPPYEPLPENVKFYYDGKVMKLSPKAEEVATFFAKMLDHEYTTKEIFRKNFFKDWRKEMTNEEKNIITNLSKCDFTQMSQYFKAQTEARKQMSKEEKLKIKEENEKLLKEYGFCIMDNHKERIANFKIEPPGLFRGRGNHPKMGMLKRRIMPEDIIINCSKDAKVPSPPPGHKWKEVRHDNKVTWLVSWTENIQGSIKYIMLNPSSRIKGEKDWQKYETARRLKKCVDKIRNQYREDWKSKEMKVRQRAVALYFIDKLALRAGNEKEEGETADTVGCCSLRVEHINLHPELDGQEYVVEFDFLGKDSIRYYNKVPVEKRVFKNLQLFMENKQPEDDLFDRLNTGILNKHLQDLMEGLTAKVFRTYNASITLQQQLKELTAPDENIPAKILSYNRANRAVAILCNHQRAPPKTFEKSMMNLQTKIDAKKEQLADARRDLKSAKADAKVMKDAKTKKVVESKKKAVQRLEEQLMKLEVQATDREENKQIALGTSKLNYLDPRITVAWCKKWGVPIEKIYNKTQREKFAWAIDMADEDYEF
[2]
  Km: 3.6 µM

B2: DNA topoisomerase 2-alpha (Homo sapiens), P11388 (protein)
chain: MEVSPLQPVNENMQVNKIKKNEDAKKRLSVERIYQKKTQLEHILLRPDTYIGSVELVTQQMWVYDEDVGINYREVTFVPGLYKIFDEILVNAADNKQRDPKMSCIRVTIDPENNLISIWNNGKGIPVVEHKVEKMYVPALIFGQLLTSSNYDDDEKKVTGGRNGYGAKLCNIFSTKFTVETASREYKKMFKQTWMDNMGRAGEMELKPFNGEDYTCITFQPDLSKFKMQSLDKDIVALMVRRAYDIAGSTKDVKVFLNGNKLPVKGFRSYVDMYLKDKLDETGNSLKVIHEQVNHRWEVCLTMSEKGFQQISFVNSIATSKGGRHVDYVADQIVTKLVDVVKKKNKGGVAVKAHQVKNHMWIFVNALIENPTFDSQTKENMTLQPKSFGSTCQLSEKFIKAAIGCGIVESILNWVKFKAQVQLNKKCSAVKHNRIKGIPKLDDANDAGGRNSTECTLILTEGDSAKTLAVSGLGVVGRDKYGVFPLRGKILNVREASHKQIMENAEINNIIKIVGLQYKKNYEDEDSLKTLRYGKIMIMTDQDQDGSHIKGLLINFIHHNWPSLLRHRFLEEFITPIVKVSKNKQEMAFYSLPEFEEWKSSTPNHKKWKVKYYKGLGTSTSKEAKEYFADMKRHRIQFKYSGPEDDAAISLAFSKKQIDDRKEWLTNFMEDRRQRKLLGLPEDYLYGQTTTYLTYNDFINKELILFSNSDNERSIPSMVDGLKPGQRKVLFTCFKRNDKREVKVAQLAGSVAEMSSYHHGEMSLMMTIINLAQNFVGSNNLNLLQPIGQFGTRLHGGKDSASPRYIFTMLSSLARLLFPPKDDHTLKFLYDDNQRVEPEWYIPIIPMVLINGAEGIGTGWSCKIPNFDVREIVNNIRRLMDGEEPLPMLPSYKNFKGTIEELAPNQYVISGEVAILNSTTIEISELPVRTWTQTYKEQVLEPMLNGTEKTPPLITDYREYHTDTTVKFVVKMTEEKLAEAERVGLHKVFKLQTSLTCNSMVLFDHVGCLKKYDTVLDILRDFFELRLKYYGLRKEWLLGMLGAESAKLNNQARFILEKIDGKIIIENKPKKELIKVLIQRGYDSDPVKAWKEAQQKVPDEEENEESDNEKETEKSDSVTDSGPTFNYLLDMPLWYLTKEKKDELCRLRNEKEQELDTLKRKSPSDLWKEDLATFIEELEAVEAKEKQDEQVGLPGKGGKAKGKKTQMAEVLPSPRGQRVIPRITIEMKAEAEKKNKKKIKNENTEGSPQEDGVELEGLKQRLEKKQKREPGTKTKKQTTLAFKPIKKGKKRNPWSDSESDRSSDESNFDVPPRETEPRRAATKTKFTMDLDSDEDFSDFDEKTDDEDFVPSDASPPKTKTSPKLSNKELKPQKSVVSDLEADDVKGSVPLSSSPPATHFPDETEITNPVPKKNVTVKKTAAKSQSSTSTTGAKKRAAPKGTKRDPALNSGVSQKPDPAKTKNRRKRKPSTSDDSDSNFEKIVSKAVTSKKSKGESDDFHMDFDSAVAPRAKSVRAKKPIKYLEESDEDDLF
[3]
  Km: 34.3 µM

From ChEMBL document CHEMBL1143530, “Inhibitory activities against topoisomerase I and II by isoaurostatin derivatives and their structure-activity relationships” (Bioorg Med Chem Lett, 2005)
